Reference: ChEMBL document CHEMBL3774351, “Three stories on Eph kinase inhibitors: From in silico discovery to in vivo validation” (Eur J Med Chem, 2016)
Values belong to the compound of their own block, whether it stands above or below them.

Experiments:
Mus musculus [1] = test: Toxicity in nude mouse xenografted with human MDA-MB-231 cells assessed as reduction in body weight at 50 mg/kg, bid administered for 21 days measured during the treatment period; format: organism-based; set-up: scale not given: the % may be the effect or the level left; settings: in vivo, 504 h
Outline: (§1)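 MDA-MB-231 xenografts in nude mice, treatment started at median tumor volume 108 mm3. Oral gavage of 50 mg/kg twice daily (100 mg/kg/day) for 21 days versus vehicle cohort, 9 animals per cohort. Median tumor volume followed over time. Mean body weight monitored through the treatment period.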

MDA-MB-231 = test: Antitumor activity against human MDA-MB-231 cells xenografted in nude mouse assessed as tumor growth inhibition at 50 mg/kg, bid administered for 21 days relative to control; format: functional; settings: MDA-MB-231, 504 h; outline: as §1
HUVEC [2] = test: Antiangiogenic activity in HUVEC assessed as inhibition of VEGF-A-induced angiogenic sprouting by spheroid-based sprouting assay; settings: Homo sapiens
Mus musculus [3] = test: AUClast in CD-1 (ICR) mouse at 1 mg/kg, iv; format: ADME, organism-based; set-up: dose 1 mg/kg, route intravenous, time 0 - last; settings: in vivo
Ephrin type-B receptor 4 = target: T1, Ephrin type-B receptor 4 (Homo sapiens, UniProt P54760); test: Inhibition of N-terminal GST-fused His6-tagged human recombinant EphB4
T1 sequence (P54760 whole entry): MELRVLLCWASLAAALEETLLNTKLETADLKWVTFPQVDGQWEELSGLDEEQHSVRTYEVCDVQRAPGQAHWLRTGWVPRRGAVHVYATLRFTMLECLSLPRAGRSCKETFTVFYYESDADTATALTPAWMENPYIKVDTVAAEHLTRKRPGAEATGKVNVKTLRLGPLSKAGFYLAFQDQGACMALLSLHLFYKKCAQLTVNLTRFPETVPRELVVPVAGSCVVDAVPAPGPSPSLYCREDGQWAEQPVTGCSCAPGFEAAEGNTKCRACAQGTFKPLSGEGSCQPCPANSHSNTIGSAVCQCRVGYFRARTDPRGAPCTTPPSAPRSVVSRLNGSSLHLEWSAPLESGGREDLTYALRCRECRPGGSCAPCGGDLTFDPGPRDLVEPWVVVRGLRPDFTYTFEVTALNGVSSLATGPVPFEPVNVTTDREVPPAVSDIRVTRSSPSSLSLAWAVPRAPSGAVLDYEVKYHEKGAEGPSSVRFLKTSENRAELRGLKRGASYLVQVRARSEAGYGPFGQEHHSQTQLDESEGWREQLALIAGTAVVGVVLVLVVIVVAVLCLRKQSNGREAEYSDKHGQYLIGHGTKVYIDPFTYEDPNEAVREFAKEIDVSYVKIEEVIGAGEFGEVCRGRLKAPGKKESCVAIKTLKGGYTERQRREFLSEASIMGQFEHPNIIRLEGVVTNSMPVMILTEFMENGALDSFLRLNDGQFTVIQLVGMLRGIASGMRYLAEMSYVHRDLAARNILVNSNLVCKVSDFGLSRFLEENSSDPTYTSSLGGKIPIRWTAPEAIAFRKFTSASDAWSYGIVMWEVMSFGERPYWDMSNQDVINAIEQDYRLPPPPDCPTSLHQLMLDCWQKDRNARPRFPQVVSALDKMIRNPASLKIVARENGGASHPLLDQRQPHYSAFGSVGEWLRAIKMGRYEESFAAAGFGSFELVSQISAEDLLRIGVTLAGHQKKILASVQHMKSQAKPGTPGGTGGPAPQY
Outline: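 EphB4 FRET enzymatic assay measuring inhibition of phosphorylation of a synthetic substrate, with ATP at Km.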

HUVEC [4] = test: Antiangiogenic activity in HUVEC assessed as reduction in branching points at 1 uM after 15 hrs by matrigel assay; format: functional; settings: Homo sapiens
HUVEC [5] = test: Antiangiogenic activity in HUVEC assessed as reduction in branching points after 15 hrs by matrigel assay; format: functional, cell-based; settings: Homo sapiens
Outline: (§2)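 HUVEC seeded on Matrigel and incubated with compound for 15 h. Tube length, total branching points and total loops quantified against untreated control cells. Dose-response curves used to derive IC50 for each read-out. Measurements done at least in triplicate, SEM shown.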

HUVEC [6] = test: Antiangiogenic activity in HUVEC assessed as reduction in number of loops after 15 hrs by matrigel assay; format: functional, cell-based; settings: Homo sapiens; outline: as §2
HUVEC [7] = test: Antiangiogenic activity in HUVEC assessed as reduction in number of loops at 1 uM after 15 hrs by matrigel assay; format: functional; settings: Homo sapiens
HUVEC [8] = test: Antiangiogenic activity in HUVEC assessed as reduction in tube length after 15 hrs by matrigel assay; format: functional, cell-based; settings: Homo sapiens; outline: as §2
[9] = Half life in human liver microsomes at 0.1 uM up to 60 mins by HPLC-MS/MS analysis

AUClast (Mus musculus [3]): 39 ng·h/mL
Structure (SMILES): Cc1ccc(O)cc1-n1c(N)c(C(N)=O)c2nc3ccccc3nc21
Activity (Mus musculus [1]): <= 16%
inhibition in vivo at 50 mg/kg (MDA-MB-231): 80%
IC50 (HUVEC [2]): 1.5 µM

IC50 (Ephrin type-B receptor 4): 0.3 µM
Structure (SMILES): COc1cccc(-n2c(N)c(C(N)=O)c3nc4ccccc4nc32)c1

Structure (SMILES): COc1ccccc1-n1c(-c2ccc(O)cc2C)cn2c3c(=O)[nH]c(=O)n(C)c3nc12
inhibition at 1 µM (HUVEC [4]): 87%
IC50 (HUVEC [5]): 0.191 µM
IC50 (HUVEC [6]): 0.071 µM
inhibition at 1 µM (HUVEC [7]): 97%
IC50 (HUVEC [8]): 1.7 µM

half-life at 1 h, 0.1 µM [9]: > 1 h
Structure (SMILES): CC(C)NCC(O)COc1cccc2ccccc12 (stereo unspecified) [PROPRANOLOL]
